Measurements published in ChEMBL document CHEMBL3045365, “Chemical composition and antifungal activity of Salvia macrochlamys and Salvia recognita essential oils” (2006).

Assays:
Colletotrichum fragariae [1] = assay: Antifungal activity against Colletotrichum fragariae assessed as growth inhibition at 4 uL in 2 mM acetone by direct bioautography; type: functional
Procedure, shortened: (§1)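 Standards applied at 2 mM in 4 μL acetone onto silica TLC plates and tested by direct bioautography against each Colletotrichum species. Activity read as clear inhibitory zone size (mm), reported as mean ± SEM. Technical-grade fungicides at 2 mM in 2 μL EtOH served as internal standards. Runs repeated multiple times in dose- and non-dose-response formats.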

Colletotrichum acutatum [2] = assay: Antifungal activity against Colletotrichum acutatum assessed as growth inhibition at 4 uL in 2 mM acetone by direct bioautography; type: functional; procedure, shortened: as §1
[3] = tested on: Colletotrichum gloeosporioides; assay: Antifungal activity against Colletotrichum gloeosporioides assessed as growth inhibition at 4 uL in 2 mM acetone by direct bioautography; type: functional; procedure, shortened: as §1
[4] = tested on: Colletotrichum gloeosporioides; assay: Antifungal activity against Colletotrichum gloeosporioides assessed as growth inhibition at 2 uL in 2 mM EtOH by direct bioautography
Colletotrichum fragariae [5] = assay: Antifungal activity against Colletotrichum fragariae assessed as growth inhibition at 2 uL in 2 mM EtOH by direct bioautography
Colletotrichum acutatum [6] = assay: Antifungal activity against Colletotrichum acutatum assessed as growth inhibition at 2 uL in 2 mM EtOH by direct bioautography

With CC1(C)[C@H]2CC[C@]1(C)[C@H](O)C2 [(-)-BORNEOL] the “inhibition zone (IZ)” value (Colletotrichum fragariae [1]) was 0 mm, the “inhibition zone (IZ)” value (Colletotrichum acutatum [2]) was 0 mm and the “inhibition zone (IZ)” value [3] was 0 mm.
With CC1(C)[C@H]2CC[C@]1(C)C(=O)C2 [(-)-CAMPHOR] the “inhibition zone (IZ)” value (Colletotrichum fragariae [1]) was 0 mm, the “inhibition zone (IZ)” value (Colletotrichum acutatum [2]) was 0 mm and the “inhibition zone (IZ)” value [3] was 0 mm.
In the case of CC12CCC(CC1)C(C)(C)O2 [EUCALYPTOL], the “inhibition zone (IZ)” value (Colletotrichum fragariae [1]) is reported as 0 mm, the “inhibition zone (IZ)” value (Colletotrichum acutatum [2]) is reported as 0 mm and the “inhibition zone (IZ)” value [3] is reported as 0 mm.
For Cc1ccc(C(C)C)c(O)c1 [THYMOL], the “inhibition zone (IZ)” value (Colletotrichum fragariae [1]) was 0 mm, the “inhibition zone (IZ)” value (Colletotrichum acutatum [2]) was 0 mm and the “inhibition zone (IZ)” value [3] was 0 mm.
For Cc1cc(C2CC2)nc(Nc2ccccc2)n1 [CYPRODINIL], the “inhibition zone (IZ)” value [4] was 29.33 mm, the “inhibition zone (IZ)” value (Colletotrichum fragariae [5]) was 30.33 mm and the “inhibition zone (IZ)” value (Colletotrichum acutatum [6]) was 29.33 mm.
In the case of CCCCNC(=O)n1c(NC(=O)OC)nc2ccccc21 [BENOMYL], the “inhibition zone (IZ)” value [4] is reported as 19.33 mm, the “inhibition zone (IZ)” value (Colletotrichum fragariae [5]) is reported as 18.33 mm and the “inhibition zone (IZ)” value (Colletotrichum acutatum [6]) is reported as 18 mm.
O=C1C2CC=CCC2C(=O)N1SC(Cl)(Cl)Cl (stereo not drawn) [CAPTAN] was tested, and the “inhibition zone (IZ)” value [4] was 10.33 mm, the “inhibition zone (IZ)” value (Colletotrichum fragariae [5]) was 15 mm and the “inhibition zone (IZ)” value (Colletotrichum acutatum [6]) was 14.67 mm.
In the case of CC1(C)C2CCC1(C)C(O)C2 (stereo not drawn) [BORNEOL], the “inhibition zone (IZ)” value (Colletotrichum fragariae [1]) is reported as 0 mm, the “inhibition zone (IZ)” value (Colletotrichum acutatum [2]) is reported as 0 mm and the “inhibition zone (IZ)” value [3] is reported as 0 mm.
In the case of CO/C=C(/C(=O)OC)c1ccccc1Oc1cc(Oc2ccccc2C#N)ncn1 [AZOXYSTROBIN], the “inhibition zone (IZ)” value [4] is reported as 28.33 mm, the “inhibition zone (IZ)” value (Colletotrichum fragariae [5]) is reported as 19.33 mm and the “inhibition zone (IZ)” value (Colletotrichum acutatum [6]) is reported as 24.33 mm.
For CC12CCC(CC1=O)C2(C)C (stereo not drawn) [CAMPHOR], the “inhibition zone (IZ)” value (Colletotrichum fragariae [1]) was 0 mm, the “inhibition zone (IZ)” value (Colletotrichum acutatum [2]) was 0 mm and the “inhibition zone (IZ)” value [3] was 0 mm.
With Cc1ccc(C(C)C)cc1O [CARVACROL] the “inhibition zone (IZ)” value (Colletotrichum fragariae [1]) was 3.4 mm, the “inhibition zone (IZ)” value (Colletotrichum acutatum [2]) was 4.5 mm and the “inhibition zone (IZ)” value [3] was 3.5 mm.
